Most compounds without a hit are left out; they make up all but 0.95% or so of the library.
PvdQ inh = blocks Pseudomonas aeruginosa PvdQ acylase activity; purified PvdQ acylase, fluorescence plate reader; inhibition, % at 10 µM; 0.063% of 340,000 active; AID 488965; in the data active = inhibition above about 30%, passing the limit was not always enough;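 also: 0% = vehicle neutral wells and 100% = reference inhibitor wells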
CAL PDZ FP-1 = inhibitors of human CAL PDZ peptide binding | Q9HD26 | inhibition, % at 24.9 µM | purified CAL PDZ, TMR-peptide fluorescence polarization, 1 h | 0.92% of 300,000 active;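 active = mean inhibition of at least 30% with at least half of replicates also reaching 30%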;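 also: 0% = DMSO neutral control and 100% = excess unlabeled competitor peptide PRC23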
miR-122 sensor = blocks miR-122 activity in Huh7 sensor cells; Huh7 miR-122 Renilla luciferase sensor, 48 h; neutral wells = 0, positive control = 100; 0.3% of 340,000 active; activation (reporter increase), % at 12.5 µM;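 active = mean replicate activation score at least 90 and every replicate individually at or above 90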;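 also: higher luciferase means less miR-122 activity so hits act as miR-122 inhibitors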
CAL PDZ FP-2 = inhibitors of human CAL PDZ peptide binding | 0.02% of 330,000 active | purified CAL PDZ, TMR-peptide fluorescence polarization, 1 h | inhibition, % at 20 µM | AID 504414;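 active = highest replicate inhibition of at least 40%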;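 also: plate controls were DMSO neutral control wells for no effect and unlabeled competitor peptide control wells for full effect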
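material = purified tagged CAL PDZ domain construct (CerCALP) | buffer or medium = sodium phosphate/NaCl buffer pH 7.4 with TCEP, IgG, Thesit | reagent = TMR-labelled reporter peptide T*-PRC34 bound in PDZ groove | incubation = 1 h room-temperature incubation prior to read | measured by = fluorescence polarization (mP) | evaluation = percent inhibition from loss of millipolarization | control set = unlabelled peptide and DMSO controls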
* hit, by the source's call; [ ] = remark or other dose.

`Cc1cc(C(=O)COc2ccccc2Cl)c(C)n1-c1ccc2c(c1)OCO2` gave PvdQ inh -17.3, CAL PDZ FP-1 45.4* and CAL PDZ FP-2 -0.7.
Screening COc1ccc(/C=N/c2nc3ccccc3n2C)cc1OC returned PvdQ inh -11.4, CAL PDZ FP-1 -3.9, miR-122 sensor -2.2 and CAL PDZ FP-2 -2.3.
CC(C)CNC(=O)C1(N2C(=O)c3ccccc3C2=O)CCCC1 was read as PvdQ inh 1.4, CAL PDZ FP-1 -3.7, miR-122 sensor -10.6 and CAL PDZ FP-2 -0.8.
Screening COCCNC(=O)c1ccc(C)c(S(=O)(=O)Nc2ccc(C)cc2)c1 returned PvdQ inh -9.4, CAL PDZ FP-1 1.0, miR-122 sensor inconclusive and CAL PDZ FP-2 0.2.
Cn1c(=O)oc2cc(S(=O)(=O)NCCC(=O)N3CCc4ccccc43)ccc21 was read as PvdQ inh -0.3, miR-122 sensor 0.8 and CAL PDZ FP-2 -1.8.
For C[C@@H]1CN([C@H](C)CO)C(=O)c2cc(NS(=O)(=O)c3ccccc3)ccc2O[C@@H]1CN(C)S(=O)(=O)c1cccs1 the results were miR-122 sensor 43.4[16.7 µM].
`COc1ccc(F)cc1S(=O)(=O)NC1CC(C)(C)NC(C)(C)C1` gave PvdQ inh -5.4, CAL PDZ FP-1 -3.2, miR-122 sensor 0.7 and CAL PDZ FP-2 -0.3.
For CC(C)C(NC(=O)C1CCCCC1)C(=O)Nc1ccc2c(c1)OCCO2 (stereo not given) the results were PvdQ inh 0.0, CAL PDZ FP-1 0.0, miR-122 sensor -16.3 and CAL PDZ FP-2 -0.4.
`COc1cccc(S(=O)(=O)Nc2ccc3c(c2)C(=O)N(C)C[C@H](OC)[C@H](C)CN[C@@H](C)CO3)c1` gave miR-122 sensor -5.7[16.7 µM].
`C[C@H]1CN([C@@H](C)CO)S(=O)(=O)c2ccc(/C=C/c3ccccc3)cc2O[C@@H]1CN(C)C(=O)c1cccnc1` gave miR-122 sensor -30.0[16.7 µM].
NC(=O)COC(=O)c1ccc(NS(=O)(=O)c2ccc3c(c2)OCCO3)cc1 was read as PvdQ inh -11.2, CAL PDZ FP-1 76.4*, miR-122 sensor 9.7 and CAL PDZ FP-2 -1.1.
For CCOc1ccc(-n2c(-c3ccco3)nc3c(cnn3-c3ccc(C)cc3)c2=O)cc1 the results were PvdQ inh -14.6, CAL PDZ FP-1 -1.7, miR-122 sensor -8.0 and CAL PDZ FP-2 -1.0.
Screening C[C@@H]1CN([C@H](C)CO)C(=O)c2cccc(NC(=O)Nc3ccccc3)c2O[C@H]1CN(C)Cc1ccc(C(F)(F)F)cc1 returned miR-122 sensor 106.8*[16.7 µM].
For COc1cc(/C=N/Nc2nc(C)cc(C)n2)cc(OC)c1OC the results were PvdQ inh -8.8, CAL PDZ FP-1 75.5*, miR-122 sensor 4.4 and CAL PDZ FP-2 14.1.
For Cc1cccc(CC2CC(=O)N(c3ccccc3)C2=O)c1 (stereo not given) the results were PvdQ inh -10.5, miR-122 sensor -12.7 and CAL PDZ FP-2 0.2.
For COc1n[nH]c(C(=O)Nc2nc3ccccc3s2)c1[N+](=O)[O-] the results were PvdQ inh -4.2, CAL PDZ FP-1 65.6* and CAL PDZ FP-2 -0.8.
`COc1ccc(-c2sc3ccccc3c2-c2ccc(O)cc2)cc1` gave PvdQ inh -3.7, CAL PDZ FP-1 0.1, miR-122 sensor 3.1 and CAL PDZ FP-2 -0.7.
Screening CCNC(=O)c1ccccc1NC(=O)C1CC(=O)N(C(C)C)C1 (stereo not given) returned PvdQ inh -17.2, CAL PDZ FP-1 61.9*, miR-122 sensor -1.6 and CAL PDZ FP-2 3.1.
CC(C)C(=O)Nc1ccc2c(c1)C(=O)N(C)[C@H]1CC[C@@H](CC(=O)O)O[C@H]1CO2 was read as miR-122 sensor 33.3[16.7 µM].
`CCC(=O)n1nc(-c2ccc(OC)cc2)nc1NCc1cccs1` gave PvdQ inh -7.6, CAL PDZ FP-1 -2.8 and CAL PDZ FP-2 -1.6.
Screening COc1ccc(C2CC(c3cccs3)=NN2S(=O)(=O)c2ccc(C)cc2)cc1 (stereo not given) returned PvdQ inh 0.2, CAL PDZ FP-1 -4.4, miR-122 sensor 44.0 and CAL PDZ FP-2 -1.5.
For COc1ccc(-c2csc(N(Cc3ccco3)C(=O)c3cccs3)n2)cc1 the results were PvdQ inh -9.4, CAL PDZ FP-1 -2.9, miR-122 sensor 5.6 and CAL PDZ FP-2 191.2*.
O=[N+]([O-])c1ccc(Sc2ccccc2Cl)nc1 was read as PvdQ inh 64.5*, CAL PDZ FP-1 1.1, miR-122 sensor 0.7 and CAL PDZ FP-2 -0.8.
CC1=C(C(=O)OCC2CCCO2)C(c2ccncc2)C2=C(CC(C)(C)CC2=O)N1 (stereo not given) was read as PvdQ inh -19.9, CAL PDZ FP-1 40.3* and miR-122 sensor -2.1.
For CCC(C)(C)C1CCC2(CC1)NC(=O)N(CC(=O)NCCc1ccc(OC)c(OC)c1)C2=O (stereo not given) the results were PvdQ inh -3.6, CAL PDZ FP-1 -1.5, miR-122 sensor -10.7 and CAL PDZ FP-2 -0.4.
For CCCn1cnc2c(SCCc3ccccc3)nc(N)nc21 the results were PvdQ inh -7.9, CAL PDZ FP-1 53.9* and miR-122 sensor -7.2.
Cc1ccnn1CC(=O)N/N=C/c1ccc([N+](=O)[O-])s1 was read as PvdQ inh -15.1, CAL PDZ FP-1 87.1* and CAL PDZ FP-2 -1.4.
Screening O=C(Nc1nc2nccc(-c3ccccc3)n2n1)c1ccc(F)cc1 returned PvdQ inh -10.7, CAL PDZ FP-1 -4.7, miR-122 sensor -4.4 and CAL PDZ FP-2 0.5.
For COc1ccccc1-n1cc(-c2ccccc2)c2c(=S)nc[nH]c21 the results were PvdQ inh -3.2, CAL PDZ FP-1 77.0*, miR-122 sensor 0.2 and CAL PDZ FP-2 -1.0.
For COc1cccc(N=Cc2c(O)n(-c3cccc(C)n3)c(=O)c3ccccc23)c1 the results were PvdQ inh -15.4, CAL PDZ FP-1 -1.5, miR-122 sensor -4.4 and CAL PDZ FP-2 -1.9.
COc1cccc(-c2cc(C(=O)Nc3ccn(Cc4ccc(C)cc4)n3)no2)c1 was read as PvdQ inh -14.7, CAL PDZ FP-1 38.1* and miR-122 sensor -9.9.
For Cc1nn(C(C)C(=O)NCc2ccccc2Cl)c(=O)c2c1sc1ccccc12 (stereo not given) the results were PvdQ inh -13.7, CAL PDZ FP-1 69.7*, miR-122 sensor -1.8 and CAL PDZ FP-2 -0.5.
For Cc1ccc2nsnc2c1NC(=O)COc1ccccc1 the results were PvdQ inh -6.1, CAL PDZ FP-1 9.1, miR-122 sensor -2.0 and CAL PDZ FP-2 -1.0.
COc1ccc(S(=O)(=O)N(C)C[C@@H]2Oc3ccc(NC(=O)Nc4ccc(F)cc4)cc3C(=O)N([C@@H](C)CO)C[C@H]2C)cc1 was read as miR-122 sensor 1.9[16.7 µM].
Screening NS(=O)(=O)c1ccc(CNC(=S)NCc2ccc(F)cc2)cc1 returned PvdQ inh -6.5, CAL PDZ FP-1 38.9*, miR-122 sensor -4.7 and CAL PDZ FP-2 -1.0.
For O=C(N=Nc1c(O)[nH]c2ccc([N+](=O)[O-])cc12)c1ccccc1[N+](=O)[O-] the results were PvdQ inh -2.6, CAL PDZ FP-1 2.5, miR-122 sensor 1.6 and CAL PDZ FP-2 0.3.
`O=C(COC(=O)CCSc1ccccc1)Nc1cc(F)ccc1F` gave PvdQ inh -11.1, CAL PDZ FP-1 46.2* and CAL PDZ FP-2 0.2.
